Source: ChEMBL document CHEMBL4406859, “Antitumor and antiviral activities of 4-substituted 1,2,3-triazolyl-2,3-dibenzyl-L-ascorbic acid derivatives” (Eur J Med Chem, 2019)
The source made the active and inactive calls. No cut-off for these calls is given here.

Assays:
HepG2 = assay: Antiproliferative activity against human HepG2 cells assessed as reduction in cell viability incubated for 72 hrs by MTT assay; format: functional, cell-based; conditions: HepG2, 72 h
How it was run: (§1)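 Cells (ATCC) grown in DMEM with 10 FBS, penicillin/streptomycin, 2 mM glutamine, 37 °C, 5 CO2. 5000 cells/well seeded; after 24 h, freshly prepared dilutions at five concentrations (0.01–100 μM) added for 72 h. MTT read-out; absorbance converted to percentage growth by NIH formulas. Two experiments in quadruplicate; IC50 by linear regression.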

Influenza B virus [1] = assay: Antiviral activity against Influenza B virus (B/Ned/537/05) infected in dog MDCK cells assessed as reduction in virus-induced cytopathogenicity incubated for 7 days by microscopic analysis; format: functional, organism-based; conditions: for EC50: 168 h
MCF7 [2] = assay: Antiproliferative activity against human MCF7 cells assessed as reduction in cell viability incubated for 72 hrs by MTT assay; format: functional, cell-based; conditions: MCF7, 72 h; how it was run: as §1
HFF = assay: Cytotoxicity against human HFF cells assessed as reduction in cell viability incubated for 72 hrs by MTT assay; format: cell-based; how it was run: as §1
[3] = Cytotoxicity against dog MDCK cells assessed as minimum cytotoxic concentration by observing alteration in cell morphology incubated for 3 days by microscopic analysis; format: cell-based, Canis lupus familiaris
Influenza A virus [4] = assay: Antiviral activity against Influenza A virus (A/Ned/378/05(H1N1)) infected in dog MDCK cells assessed as reduction in virus-induced cytopathogenicity incubated for 7 days by microscopic analysis; format: functional, organism-based
A549 = assay: Antiproliferative activity against human A549 cells assessed as reduction in cell viability incubated for 72 hrs by MTT assay; format: functional, cell-based; conditions: A549, 72 h; how it was run: as §1
SW-620 = assay: Antiproliferative activity against human SW620 cells assessed as reduction in cell viability incubated for 72 hrs by MTT assay; format: functional, cell-based; conditions: SW-620, 72 h; how it was run: as §1
Influenza B virus [5] = assay: Antiviral activity against Influenza B virus (B/Ned/537/05) infected in dog MDCK cells assessed as reduction in virus-induced cytopathogenicity incubated for 7 days by MTS assay; format: functional, organism-based; conditions: for EC50: 168 h
CFPAC-1 = assay: Antiproliferative activity against human CFPAC-1 cells assessed as reduction in cell viability incubated for 72 hrs by MTT assay; format: functional, cell-based; conditions: Homo sapiens, CFPAC-1, 72 h; read-out: IC50; how it was run: as §1
Influenza A virus [6] = assay: Antiviral activity against Influenza A virus (A/Ned/378/05(H1N1)) infected in dog MDCK cells assessed as reduction in virus-induced cytopathogenicity incubated for 7 days by MTS assay; format: functional, organism-based; conditions: for EC50: Influenza A virus, A/Ned/378/05(H1N1), MDCK, 168 h
HeLa = assay: Antiproliferative activity against human HeLa cells assessed as reduction in cell viability incubated for 72 hrs by MTT assay; format: functional, cell-based; how it was run: as §1
Influenza A virus H3N2 [7] = assay: Antiviral activity against Influenza A virus (A/HK/7/87(H3N2)) infected in dog MDCK cells assessed as reduction in virus-induced cytopathogenicity incubated for 7 days by microscopic analysis; format: functional, organism-based; conditions: A/Hong Kong/7/1987(H3N2); for EC50: 168 h
HCT-116 = assay: Antiproliferative activity against human HCT116cells assessed as reduction in cell viability incubated for 72 hrs by MTT assay; format: functional, cell-based; conditions: HCT-116, 72 h; how it was run: as §1
MDCK = assay: (§2) Cytotoxicity against dog MDCK cells assessed as reduction in cell viability incubated for 3 days by coulter counter method; format: cell-based, Canis lupus familiaris; conditions: mdck, 72 h
Influenza A virus H3N2 [8] = assay: Antiviral activity against Influenza A virus (A/HK/7/87(H3N2)) infected in dog MDCK cells assessed as reduction in virus-induced cytopathogenicity incubated for 7 days by MTS assay; format: functional, organism-based; conditions: A/Hong Kong/7/1987(H3N2); for EC50: 168 h
[9] = Cytotoxicity against human HELF cells assessed as minimum cytotoxic concentration by observing alteration in cell morphology incubated for 3 days by microscopic analysis; format: cell-based; conditions: HELF cells
How it was run: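 Read-out is the minimum cytotoxic concentration (MCC): the lowest compound concentration giving a microscopically detectable change in cell morphology. Measured on confluent human embryonic lung (HEL) fibroblast cultures exposed to a range of compound concentrations.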

[10] = as §2; format: cell-based, Canis lupus familiaris; conditions: MDCK cells
Cytomegalovirus [11] = assay: Antiviral activity against Cytomegalovirus Davis infected in human HELF cells assessed as reduction in virus-induced cytopathogenicity incubated for 7 days by Giemsa staining based microscopic analysis; format: functional, organism-based; conditions: Human betaherpesvirus 5, Davis, 168 h
How it was run: (§3)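 Confluent HEL fibroblasts infected with CMV (Davis or AD-169) at 100 PFU/well for 2 h. Residual virus removed, then medium with graded compound concentrations added (duplicate). Incubated 7 days at 37 °C. Cytopathogenicity scored microscopically after ethanol fixation and Giemsa staining. EC50 read from plots of % cytopathogenicity versus concentration.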

MCF7 [12] = assay: Induction of apoptosis in human MCF7 cells assessed as late apoptotic cells at 2 times of cytotoxic IC50 incubated for 48 hrs by annexin V staining based inverted phase contrast fluorescence microscopy (reference value: 10.60 %); format: functional
Cytomegalovirus [13] = assay: Antiviral activity against Cytomegalovirus AD169 infected in human HELF cells assessed as reduction in virus-induced cytopathogenicity incubated for 7 days by Giemsa staining based microscopic analysis; format: functional, organism-based; conditions: Human betaherpesvirus 5, AD169, HELF, 168 h; how it was run: as §3
Human alphaherpesvirus 1 [14] = assay: Antiviral activity against Herpes simplex virus 1 KOS infected in human HELF cells assessed as reduction in virus-induced cytopathogenicity incubated for 7 days by microscopic analysis; format: functional, organism-based; conditions: strain KOS
MCF7 [15] = assay: Downregulation of NOS2 in human MCF7 cells at cytotoxic IC50 incubated for 24 and 48 hrs by Western blot analysis; format: functional, cell-based
Human adenovirus 2 = assay: Antiviral activity against Human adenovirus 2 infected in human HELF cells assessed as reduction in virus-induced cytopathogenicity incubated for 7 days by microscopic analysis; format: functional, organism-based
Coxsackievirus B4 = assay: Antiviral activity against Human coxsackievirus B4 infected in vero cells assessed as reduction in virus-induced cytopathogenicity incubated for 7 days by microscopic analysis; format: functional, organism-based
MCF7 [16] = assay: Induction of apoptosis in human MCF7 cells assessed as early apoptotic cells at 2 times of cytotoxic IC50 incubated for 24 hrs by annexin V staining based inverted phase contrast fluorescence microscopy (reference value: 0 %); format: functional
Sindbis virus = assay: Antiviral activity against Sindbis virus infected in vero cells assessed as reduction in virus-induced cytopathogenicity incubated for 7 days by microscopic analysis; format: functional, organism-based
MCF7 [17] = assay: Induction of apoptosis in human MCF7 cells assessed as early apoptotic cells at 2 times of cytotoxic IC50 incubated for 48 hrs by annexin V staining based inverted phase contrast fluorescence microscopy (reference value: 0 %); format: functional
Human alphaherpesvirus 2 = assay: Antiviral activity against Herpes simplex virus 2 G infected in human HELF cells assessed as reduction in virus-induced cytopathogenicity incubated for 7 days by microscopic analysis; format: functional, organism-based
MCF7 [18] = assay: Induction of apoptosis in human MCF7 cells assessed as necrotic cells at 2 times of cytotoxic IC50 incubated for 24 hrs by annexin V staining based inverted phase contrast fluorescence microscopy (reference value: 0.84 %); format: functional
Reovirus sp. = assay: Antiviral activity against Reovirus infected in vero cells assessed as reduction in virus-induced cytopathogenicity incubated for 7 days by microscopic analysis; format: functional, organism-based
Human alphaherpesvirus 3 [19] = assay: Antiviral activity against thymidine kinase deficient Varicella zoster virus infected in human HELF cells assessed as reduction in virus-induced cytopathogenicity incubated for 7 days by Giemsa staining based microscopic analysis; format: functional, organism-based; conditions: Human alphaherpesvirus 3, HELF, 168 h
MCF7 [20] = assay: Induction of apoptosis in human MCF7 cells assessed as late apoptotic cells at 2 times of cytotoxic IC50 incubated for 24 hrs by annexin V staining based inverted phase contrast fluorescence microscopy (reference value: […]); format: functional
MCF7 [21] = assay: Induction of apoptosis in human MCF7 cells assessed as necrotic cells at 2 times of cytotoxic IC50 incubated for 24 hrs by annexin V staining based inverted phase contrast fluorescence microscopy (reference value: 0 %); format: functional
Human coronavirus 229E = assay: Antiviral activity against Human coronavirus 229E infected in human HELF cells assessed as reduction in virus-induced cytopathogenicity incubated for 7 days by microscopic analysis; format: functional, organism-based
Human alphaherpesvirus 3 [22] = assay: Antiviral activity against thymidine kinase positive Varicella zoster virus infected in human HELF cells assessed as reduction in virus-induced cytopathogenicity incubated for 7 days by Giemsa staining based microscopic analysis; format: functional, organism-based; conditions: Human alphaherpesvirus 3, HELF, 168 h
Human alphaherpesvirus 1 [23] = assay: Antiviral activity against Herpes simplex virus 1 TK-KOS-ACV infected in human HELF cells assessed as reduction in virus-induced cytopathogenicity incubated for 7 days by microscopic analysis; format: functional, organism-based
MCF7 [24] = assay: Upregulation of HIF1alpha in human MCF7 cells at cytotoxic IC50 incubated for 24 and 48 hrs by Western blot analysis; format: functional, cell-based

SMILES: O=C1O[C@H]([C@@H](O)Cn2ccnn2)C(OCc2ccccc2)=C1OCc1ccccc1
- IC50 (HepG2): > 100 µM
- EC50 (Influenza B virus [1]): > 100 µM
- IC50 (MCF7 [2]): > 100 µM
- IC50 (HFF): 0.61 µM
- MCC at 72 h [3]: > 100 µM
- EC50 (Influenza A virus [4]; Influenza A virus, A/Ned/378/05(H1N1), MDCK, 168 h): 75 µM
- IC50 (A549): > 100 µM
- IC50 (SW-620): > 100 µM
- EC50 (Influenza B virus [5]): > 100 µM
- IC50 (CFPAC-1): > 100 µM
- EC50 (Influenza A virus [6]): 35.1 µM
- IC50 (HeLa): > 100 µM
- EC50 (Influenza A virus H3N2 [7]): 45 µM
- IC50 (HCT-116): > 100 µM
- CC50 (MDCK): > 100 µM
- EC50 (Influenza A virus H3N2 [8]): 53.9 µM

SMILES: NC(=O)c1ncn([C@@H]2O[C@H](CO)[C@@H](O)[C@H]2O)n1 [RIBAVIRIN]
- EC50 (Influenza B virus [1]): 5.6 µM
- MCC at 72 h [3]: > 100 µM
- EC50 (Influenza A virus [4]): 8.9 µM
- EC50 (Influenza B virus [5]): 4.6 µM
- EC50 (Influenza A virus [6]): 18.2 µM
- EC50 (Influenza A virus H3N2 [7]): 2.3 µM
- MCC at 72 h [9]: > 250 µM
- CC50 at 72 h [10]: > 100 µM
- EC50 (Influenza A virus H3N2 [8]): 1.4 µM

SMILES: CCCCCCCCCCc1cn(C[C@H](O)[C@H]2OC(=O)C(OCc3ccccc3)=C2OCc2ccccc2)nn1
- IC50 (HepG2): 12.2 µM
- EC50 (Cytomegalovirus [11]): > 4 µM
- Activity (MCF7 [12]): 35.3%
- Activity (Influenza B virus [1]): inactive
- IC50 (MCF7 [2]): 0.08 µM
- EC50 (Cytomegalovirus [13]): > 4 µM
- Activity (Human alphaherpesvirus 1 [14]): inactive
- Activity (MCF7 [15]): Active
- Activity (Human adenovirus 2): inactive
- IC50 (HFF): > 100 µM
- Activity (Influenza A virus [4]): inactive
- IC50 (A549): 6.75 µM
- IC50 (SW-620): 45.1 µM
- Activity (Coxsackievirus B4): inactive
- Activity (Influenza B virus [5]): inactive
- Activity (MCF7 [16]): 0%
- Activity (Sindbis virus): inactive
- Activity (MCF7 [17]): 13.4%
- Activity (Human alphaherpesvirus 2): inactive
- IC50 (CFPAC-1): 40.3 µM
- Activity (MCF7 [18]): 8.76%
- Activity (Reovirus sp.): inactive
- EC50 (Human alphaherpesvirus 3 [19]): 10.7 µM
- Activity (MCF7 [20]): 1.68%
- Activity (Influenza A virus [6]): inactive
- Activity (MCF7 [21]): 11.36%
- Activity (Human coronavirus 229E): inactive
- IC50 (HeLa): 22.9 µM
- EC50 (Human alphaherpesvirus 3 [22]): 7.76 µM
- Activity (Human alphaherpesvirus 1 [23]): inactive
- Activity (Influenza A virus H3N2 [7]): inactive
- IC50 (HCT-116): 28.8 µM
- MCC at 72 h [9]: 20 µM
- Activity (Influenza A virus H3N2 [8]): inactive
- Activity (MCF7 [24]): Active
